Assay results as given in ChEMBL document CHEMBL2346654, “Discovery of biological evaluation of pyrazole/imidazole amides as mGlu5 receptor negative allosteric modulators” (Bioorg Med Chem Lett, 2013).
One block for each compound: values may come before it. Calls of active or inactive are those of the source. The rule behind the calls is not given here.

Tests used:
[1] = biological target: 5-hydroxytryptamine receptor 2C (Homo sapiens) (UniProt P28335); experiment: Inhibition of 5-HT2C receptor (unknown origin) at 10 uM
[2] = biological target: Muscarinic acetylcholine receptor M1 (Homo sapiens) (UniProt P11229); experiment: Inhibition of muscarinic M1 receptor (unknown origin) at 10 uM
[3] = biological target: Histamine H1 receptor (Homo sapiens) (UniProt P35367); experiment: Inhibition of histamine H1 receptor (unknown origin) at 10 uM
Mus musculus [4] = experiment: Antidepressant activity in ICR mouse assessed as decrease in immobility time at 50 mg/kg, po administered 1 hr before test measured for 4 mins following training for 2 mins by forced swimming test; format: functional; design: scale not given: the % may be the effect or the level left
Procedure, shortened: (§1)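 Mouse forced swim test: ICR mice dosed orally 1 h before testing; 2 min training, then immobility duration recorded over 4 min. Activity expressed as % decrease in immobility duration. Mean ± SEM, n = 8; Dunnett's multiple comparisons after one-way ANOVA (p < 0.05).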

[5] = biological target: Muscarinic acetylcholine receptor M2 (Homo sapiens) (UniProt P08172); experiment: Inhibition of muscarinic M2 receptor (unknown origin) at 10 uM
[6] = biological target: Adenosine receptor A2a (Homo sapiens) (UniProt P29274); experiment: Inhibition of adenosine A2A receptor (unknown origin) at 10 uM
[7] = Half life in rat liver microsomes; conditions: liver microsomes
[8] = biological target: Sodium-dependent serotonin transporter (Homo sapiens) (UniProt P31645); experiment: Inhibition of SERT (unknown origin) at 10 uM
[9] = Half life in mouse liver microsomes; conditions: liver microsomes
[10] = Half life in rat plasma; format: ADME, cell-free
[11] = biological target: Sodium-dependent dopamine transporter (Homo sapiens) (UniProt Q01959); experiment: Inhibition of DAT (unknown origin) at 10 uM
[12] = biological target: Alpha-1D adrenergic receptor (Homo sapiens) (UniProt P25100); experiment: Inhibition of adrenergic alpha1D receptor (unknown origin) at 10 uM
[13] = Half life in human liver microsomes; conditions: liver microsomes
[14] = biological target: Amine oxidase [flavin-containing] B (Homo sapiens, UniProt P27338); experiment: Inhibition of MAO-B (unknown origin) at 10 uM
[15] = biological target: Amine oxidase [flavin-containing] A (Homo sapiens, UniProt P21397); experiment: Inhibition of MAO-A (unknown origin) at 10 uM
[16] = biological target: Sodium-dependent noradrenaline transporter (Homo sapiens) (UniProt P23975); experiment: Inhibition of NET (unknown origin) at 10 uM
[17] = biological target: Metabotropic glutamate receptor 5 (Homo sapiens, UniProt P41594); experiment: Negative allosteric modulation of human mGluR5 expressed in HEK293 cells assessed as calcium mobilization by FLIPR assay; format: functional, cell-based
Mus musculus [18] = experiment: Toxicity in ICR mouse assessed as induction of locomotor activity at 1 to 30 mg/kg, ip; format: organism-based; design: dose 1-30 mg/kg, route intraperitoneal; conditions: in vivo
Procedure, shortened: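 Locomotor activity tests in mice, run to separate antidepressant effect from hyperactivity. Compound given intraperitoneally over a dose range of 1 mg/kg to 30 mg/kg.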

Rattus norvegicus = experiment: Antidepressant activity in rat assessed as decrease in immobility time at 10 mg/kg, ip by forced swimming test; format: functional; design: scale not given: the % may be the effect or the level left; conditions: route intraperitoneal
Procedure, shortened: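 Rat forced swim test with intraperitoneal dosing at 10 mg/kg. Read-out is % decrease in immobility duration. Dosing vehicle 5% DMSO + 5% Cremophore.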

[19] = Oral bioavailability in rat; format: ADME, organism-based; conditions: in vivo
Procedure, shortened: (§2)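 Oral bioavailability (F) determined in mice and rats. Dosing vehicle 5% DMSO + 5% Cremophore.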

[20] = Oral bioavailability in mouse; format: ADME, organism-based; conditions: in vivo; procedure, shortened: as §2
Mus musculus [21] = experiment: Antidepressant activity in ICR mouse assessed as decrease in immobility time at 10 mg/kg, po administered 1 hr before test measured for 4 mins following training for 2 mins by forced swimming test; format: functional; design: scale not given: the % may be the effect or the level left; procedure, shortened: as §1
Mus musculus [22] = experiment: Antidepressant activity in ip dosed ICR mouse assessed as decrease in immobility time administered 1 hr before test measured for 4 mins following training for 2 mins by forced swimming test

Metabotropic glutamate receptor 5, sequence (P41594 whole entry): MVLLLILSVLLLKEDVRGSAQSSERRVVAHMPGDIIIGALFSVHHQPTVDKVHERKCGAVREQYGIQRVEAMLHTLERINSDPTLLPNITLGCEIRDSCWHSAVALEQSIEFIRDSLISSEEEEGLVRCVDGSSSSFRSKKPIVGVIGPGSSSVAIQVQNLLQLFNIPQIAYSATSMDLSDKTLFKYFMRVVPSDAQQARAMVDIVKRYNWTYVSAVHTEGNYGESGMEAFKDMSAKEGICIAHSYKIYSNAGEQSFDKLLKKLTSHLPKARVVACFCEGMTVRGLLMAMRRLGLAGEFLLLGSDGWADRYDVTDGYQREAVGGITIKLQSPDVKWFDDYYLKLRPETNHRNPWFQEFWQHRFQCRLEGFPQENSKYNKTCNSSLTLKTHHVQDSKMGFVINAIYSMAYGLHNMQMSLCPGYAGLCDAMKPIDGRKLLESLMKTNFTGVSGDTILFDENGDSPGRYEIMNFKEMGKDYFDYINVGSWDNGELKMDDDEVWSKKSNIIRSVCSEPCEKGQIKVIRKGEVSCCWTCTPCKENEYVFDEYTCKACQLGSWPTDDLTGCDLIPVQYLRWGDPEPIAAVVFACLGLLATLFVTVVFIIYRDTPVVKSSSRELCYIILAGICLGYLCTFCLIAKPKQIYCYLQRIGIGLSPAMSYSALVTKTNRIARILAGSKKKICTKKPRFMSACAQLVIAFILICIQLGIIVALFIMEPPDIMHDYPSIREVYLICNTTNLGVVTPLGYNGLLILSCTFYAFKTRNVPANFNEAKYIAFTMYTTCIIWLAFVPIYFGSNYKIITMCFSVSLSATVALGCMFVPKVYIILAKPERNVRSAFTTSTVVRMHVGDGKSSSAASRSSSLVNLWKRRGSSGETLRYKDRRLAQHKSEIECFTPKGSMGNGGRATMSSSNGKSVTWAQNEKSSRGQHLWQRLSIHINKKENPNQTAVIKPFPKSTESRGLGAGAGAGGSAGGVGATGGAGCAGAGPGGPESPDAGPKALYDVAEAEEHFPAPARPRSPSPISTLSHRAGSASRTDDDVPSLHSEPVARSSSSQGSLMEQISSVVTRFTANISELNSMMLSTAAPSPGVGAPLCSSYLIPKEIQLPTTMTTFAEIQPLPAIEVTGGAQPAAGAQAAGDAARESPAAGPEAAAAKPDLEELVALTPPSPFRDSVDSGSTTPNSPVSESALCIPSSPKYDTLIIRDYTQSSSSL
Alpha-1D adrenergic receptor (Homo sapiens), sequence (P25100 whole entry): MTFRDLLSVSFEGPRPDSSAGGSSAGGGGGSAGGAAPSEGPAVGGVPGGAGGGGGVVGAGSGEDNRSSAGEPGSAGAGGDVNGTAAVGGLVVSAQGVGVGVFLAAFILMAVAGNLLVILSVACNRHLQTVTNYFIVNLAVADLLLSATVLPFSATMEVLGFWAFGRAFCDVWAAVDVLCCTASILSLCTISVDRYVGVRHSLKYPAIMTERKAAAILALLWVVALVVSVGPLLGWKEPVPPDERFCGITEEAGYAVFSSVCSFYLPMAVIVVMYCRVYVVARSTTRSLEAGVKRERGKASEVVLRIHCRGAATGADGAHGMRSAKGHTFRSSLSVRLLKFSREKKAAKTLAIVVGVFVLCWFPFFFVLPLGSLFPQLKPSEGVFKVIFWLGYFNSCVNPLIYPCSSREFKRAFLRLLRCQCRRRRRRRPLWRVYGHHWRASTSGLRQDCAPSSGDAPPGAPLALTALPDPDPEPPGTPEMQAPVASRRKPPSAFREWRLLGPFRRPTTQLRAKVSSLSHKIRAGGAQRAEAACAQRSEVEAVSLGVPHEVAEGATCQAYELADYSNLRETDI
Sodium-dependent dopamine transporter (Homo sapiens), sequence (Q01959 whole entry): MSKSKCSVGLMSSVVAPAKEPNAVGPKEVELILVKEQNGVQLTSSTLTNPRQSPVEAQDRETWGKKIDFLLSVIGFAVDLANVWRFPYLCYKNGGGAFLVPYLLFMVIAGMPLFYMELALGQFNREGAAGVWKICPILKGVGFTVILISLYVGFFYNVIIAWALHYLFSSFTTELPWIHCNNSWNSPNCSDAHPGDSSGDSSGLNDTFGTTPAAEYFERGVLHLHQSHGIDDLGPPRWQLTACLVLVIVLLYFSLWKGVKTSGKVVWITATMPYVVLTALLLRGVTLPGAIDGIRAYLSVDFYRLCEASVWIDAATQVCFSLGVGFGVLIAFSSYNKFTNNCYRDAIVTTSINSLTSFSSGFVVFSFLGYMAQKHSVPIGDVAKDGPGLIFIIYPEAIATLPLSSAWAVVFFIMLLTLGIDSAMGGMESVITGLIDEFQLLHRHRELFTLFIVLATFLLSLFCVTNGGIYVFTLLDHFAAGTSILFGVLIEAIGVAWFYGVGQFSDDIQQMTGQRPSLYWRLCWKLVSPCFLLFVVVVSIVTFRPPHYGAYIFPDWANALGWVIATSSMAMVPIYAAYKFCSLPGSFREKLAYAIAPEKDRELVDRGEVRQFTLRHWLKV
Sodium-dependent noradrenaline transporter (Homo sapiens), sequence (P23975 whole entry): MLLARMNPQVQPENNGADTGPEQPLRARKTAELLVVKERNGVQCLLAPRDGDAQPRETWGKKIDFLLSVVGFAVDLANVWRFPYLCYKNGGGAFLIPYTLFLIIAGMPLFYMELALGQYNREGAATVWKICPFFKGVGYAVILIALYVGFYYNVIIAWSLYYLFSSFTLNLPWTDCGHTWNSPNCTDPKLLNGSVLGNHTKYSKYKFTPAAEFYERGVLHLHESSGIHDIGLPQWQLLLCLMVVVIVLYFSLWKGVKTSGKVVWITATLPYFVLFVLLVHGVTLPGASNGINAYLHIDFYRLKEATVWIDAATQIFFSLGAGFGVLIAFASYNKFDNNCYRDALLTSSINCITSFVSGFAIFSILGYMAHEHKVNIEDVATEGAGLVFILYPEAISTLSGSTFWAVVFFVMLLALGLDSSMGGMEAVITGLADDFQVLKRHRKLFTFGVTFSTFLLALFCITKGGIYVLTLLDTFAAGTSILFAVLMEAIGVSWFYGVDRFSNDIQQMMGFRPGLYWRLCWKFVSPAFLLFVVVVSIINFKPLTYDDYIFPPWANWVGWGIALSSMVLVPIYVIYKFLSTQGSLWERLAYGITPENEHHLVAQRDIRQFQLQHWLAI
Sodium-dependent serotonin transporter (Homo sapiens), sequence (P31645 whole entry, looked up): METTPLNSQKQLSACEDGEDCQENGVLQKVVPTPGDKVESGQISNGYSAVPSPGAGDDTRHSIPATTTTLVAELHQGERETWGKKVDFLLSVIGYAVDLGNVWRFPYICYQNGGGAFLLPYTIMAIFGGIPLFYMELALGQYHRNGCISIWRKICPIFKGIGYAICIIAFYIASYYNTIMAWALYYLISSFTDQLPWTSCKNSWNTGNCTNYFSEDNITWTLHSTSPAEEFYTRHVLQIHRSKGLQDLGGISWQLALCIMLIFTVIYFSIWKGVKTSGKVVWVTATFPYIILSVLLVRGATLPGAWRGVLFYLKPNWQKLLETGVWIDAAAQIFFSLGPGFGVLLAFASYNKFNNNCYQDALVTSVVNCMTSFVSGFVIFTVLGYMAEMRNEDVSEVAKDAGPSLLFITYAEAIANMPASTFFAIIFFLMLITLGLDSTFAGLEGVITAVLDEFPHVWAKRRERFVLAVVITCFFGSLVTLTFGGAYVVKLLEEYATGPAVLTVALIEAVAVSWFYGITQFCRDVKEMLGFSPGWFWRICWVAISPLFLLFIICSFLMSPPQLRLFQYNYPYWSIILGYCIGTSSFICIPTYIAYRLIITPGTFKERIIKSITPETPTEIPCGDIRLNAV
Amine oxidase [flavin-containing] A, sequence (P21397 whole entry): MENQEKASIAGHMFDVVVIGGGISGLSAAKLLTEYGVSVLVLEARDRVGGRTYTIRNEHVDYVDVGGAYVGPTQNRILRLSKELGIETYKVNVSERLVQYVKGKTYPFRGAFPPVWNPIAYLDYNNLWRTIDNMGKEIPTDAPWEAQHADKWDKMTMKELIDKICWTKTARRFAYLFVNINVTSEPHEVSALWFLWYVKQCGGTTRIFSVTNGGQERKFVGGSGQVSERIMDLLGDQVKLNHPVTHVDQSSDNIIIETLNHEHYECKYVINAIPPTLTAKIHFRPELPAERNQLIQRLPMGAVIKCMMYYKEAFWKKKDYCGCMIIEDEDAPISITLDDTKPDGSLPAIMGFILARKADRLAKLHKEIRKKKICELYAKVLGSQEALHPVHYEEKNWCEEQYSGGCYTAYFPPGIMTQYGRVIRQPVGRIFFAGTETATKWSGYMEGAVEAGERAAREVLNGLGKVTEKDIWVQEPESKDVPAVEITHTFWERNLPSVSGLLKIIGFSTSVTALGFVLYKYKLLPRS
5-hydroxytryptamine receptor 2C (Homo sapiens), sequence (P28335 whole entry): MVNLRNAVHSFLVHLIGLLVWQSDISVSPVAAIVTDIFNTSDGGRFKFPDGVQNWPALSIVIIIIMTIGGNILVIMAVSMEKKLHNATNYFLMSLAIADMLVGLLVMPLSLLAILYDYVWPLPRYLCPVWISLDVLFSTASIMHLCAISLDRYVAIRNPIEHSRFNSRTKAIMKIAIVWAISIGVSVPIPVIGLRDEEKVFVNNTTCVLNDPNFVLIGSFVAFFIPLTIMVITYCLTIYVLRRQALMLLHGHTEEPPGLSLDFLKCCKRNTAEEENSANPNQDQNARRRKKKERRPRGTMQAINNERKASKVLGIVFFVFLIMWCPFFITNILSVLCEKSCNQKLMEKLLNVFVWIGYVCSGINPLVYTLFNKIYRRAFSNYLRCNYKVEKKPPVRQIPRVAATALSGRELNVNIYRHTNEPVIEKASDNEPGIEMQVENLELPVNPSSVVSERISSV
Adenosine receptor A2a (Homo sapiens), sequence (P29274 whole entry): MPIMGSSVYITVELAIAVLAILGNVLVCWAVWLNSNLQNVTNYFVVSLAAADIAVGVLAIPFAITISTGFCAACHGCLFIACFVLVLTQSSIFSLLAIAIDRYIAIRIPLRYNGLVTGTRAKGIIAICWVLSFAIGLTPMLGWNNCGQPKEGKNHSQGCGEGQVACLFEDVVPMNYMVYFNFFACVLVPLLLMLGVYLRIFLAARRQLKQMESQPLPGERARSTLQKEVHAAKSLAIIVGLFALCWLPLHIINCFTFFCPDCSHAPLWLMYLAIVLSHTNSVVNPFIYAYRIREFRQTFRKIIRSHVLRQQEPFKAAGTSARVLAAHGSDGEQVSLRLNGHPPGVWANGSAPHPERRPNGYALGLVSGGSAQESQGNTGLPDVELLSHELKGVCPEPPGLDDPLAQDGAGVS

inhibition [1]: 66%
inhibition [2]: inactive
inhibition [3]: inactive
inhibition [5]: inactive
inhibition [6]: inactive
half-life [7]: 24 min
inhibition [8]: inactive
half-life [9]: 18 min
half-life [10]: > 180 min
inhibition [11]: 60%
inhibition [12]: inactive
half-life [13]: 66 min
inhibition (INH) [14]: Not Active
inhibition (INH) [15]: Not Active
inhibition [16]: 63%
IC50 [17]: 4.4 nM
SMILES: Cc1cccc(NC(=O)c2nn(C)c(-c3ccccc3)c2C)n1
Activity (Mus musculus [4]): 53.3%

half-life [7]: 56 min
bioavailability [19]: < 2%
half-life [9]: 36 min
bioavailability [20]: 31%
half-life [13]: 82 min
IC50 [17]: 1.1 nM
SMILES: Cc1cccc(NC(=O)c2nn(C)c(-c3ccc(F)cc3)c2C)n1
Activity (Mus musculus [18]): Non-toxic
Activity (Rattus norvegicus): 10.9%
Activity (Mus musculus [21]): 61.1%
ED50 (Mus musculus [22]): 1.1 mg/kg
